Experimental data from ChEMBL document CHEMBL1139172, “Identification, synthesis, and biological evaluation of novel pyrazoles as low molecular weight luteinizing hormone receptor agonists” (Bioorg Med Chem Lett, 2007).
pEC50: −log10 of the molar value.

Key:
[1] = biological target: T1, Lutropin-choriogonadotropic hormone receptor (Homo sapiens, UniProt P22888); assay: Agonist activity at human LH receptor expressed in CHO cells assessed as production of cAMP after 60 mins by SPA; type: functional, cell-based
T1 sequence (P22888 whole entry): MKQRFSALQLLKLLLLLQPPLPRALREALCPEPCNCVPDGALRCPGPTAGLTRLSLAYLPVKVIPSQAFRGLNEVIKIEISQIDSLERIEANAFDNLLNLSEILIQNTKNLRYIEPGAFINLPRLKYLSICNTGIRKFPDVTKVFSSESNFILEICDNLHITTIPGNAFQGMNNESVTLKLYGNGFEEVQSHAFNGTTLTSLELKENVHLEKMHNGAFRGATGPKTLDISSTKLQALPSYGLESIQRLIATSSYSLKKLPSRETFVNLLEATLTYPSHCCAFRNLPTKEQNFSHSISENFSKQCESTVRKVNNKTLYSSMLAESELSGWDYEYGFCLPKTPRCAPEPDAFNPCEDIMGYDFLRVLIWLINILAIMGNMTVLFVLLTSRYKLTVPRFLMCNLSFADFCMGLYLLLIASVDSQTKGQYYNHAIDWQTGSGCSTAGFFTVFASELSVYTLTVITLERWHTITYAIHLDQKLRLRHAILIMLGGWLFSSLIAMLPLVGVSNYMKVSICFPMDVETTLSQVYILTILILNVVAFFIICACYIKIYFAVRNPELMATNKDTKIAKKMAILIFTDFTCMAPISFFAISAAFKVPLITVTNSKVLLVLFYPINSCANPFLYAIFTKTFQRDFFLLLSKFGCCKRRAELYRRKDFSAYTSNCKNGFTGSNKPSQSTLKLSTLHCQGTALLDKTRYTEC

[2] = biological target: T1, Lutropin-choriogonadotropic hormone receptor; assay: Agonist activity at human LH receptor expressed in CHO cells assessed as production of cAMP after 60 mins by SPA relative to luteinizing harmone; type: functional, cell-based
Rattus norvegicus = assay: Induction of testosterone in Sprague-Dawley rat at 4 to 32 mg/kg, ip by radioimmunoassay; type: functional, organism-based
Method in brief: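 Adult Sprague–Dawley rats implanted subcutaneously in the scapular region on day 1 with a 7-day slow-release pellet of 7.5 mg diethylstilbestrol. Two days later, ip injection of 0, 4, 16 or 32 mg/kg; 3 rats per group. Blood taken by retro-orbital plexus 2 h after dosing; serum frozen at -80 °C. Testosterone measured by ELISA (legend says radioimmunoassay), with standard deviations.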

[3] = biological target: Lutropin-choriogonadotropic hormone receptor (Rattus norvegicus) (UniProt P16235); assay: Efficacy at LH receptor in Sprague-Dawley rat Leydig cells assessed as production of testosterone after 3 hrs; type: cell-based
Chain of Lutropin-choriogonadotropic hormone receptor (Rattus norvegicus) (P16235 whole entry): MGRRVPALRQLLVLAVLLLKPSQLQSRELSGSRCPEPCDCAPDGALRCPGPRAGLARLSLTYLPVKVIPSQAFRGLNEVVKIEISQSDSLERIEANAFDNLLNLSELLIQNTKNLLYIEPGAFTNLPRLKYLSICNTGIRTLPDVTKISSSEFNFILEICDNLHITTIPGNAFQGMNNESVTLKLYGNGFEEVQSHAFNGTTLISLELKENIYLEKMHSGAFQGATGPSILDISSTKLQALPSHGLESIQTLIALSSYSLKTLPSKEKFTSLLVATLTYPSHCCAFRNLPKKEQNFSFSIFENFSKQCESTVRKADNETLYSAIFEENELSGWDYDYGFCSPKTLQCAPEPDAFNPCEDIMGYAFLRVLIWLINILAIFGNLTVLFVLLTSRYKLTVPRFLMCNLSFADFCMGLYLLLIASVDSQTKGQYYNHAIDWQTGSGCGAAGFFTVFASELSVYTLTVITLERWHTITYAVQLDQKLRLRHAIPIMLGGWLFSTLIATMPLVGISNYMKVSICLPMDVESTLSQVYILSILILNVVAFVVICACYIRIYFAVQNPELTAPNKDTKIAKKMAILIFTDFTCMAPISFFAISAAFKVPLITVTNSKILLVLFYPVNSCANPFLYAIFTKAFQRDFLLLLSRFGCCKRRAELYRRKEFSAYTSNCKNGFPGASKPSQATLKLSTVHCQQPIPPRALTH
Method in brief: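 Leydig cells from male Sprague–Dawley rats aged 21–40 days. Decapsulated testis digested 15 min at 37 °C, 5% CO2, in phenol red-free DMEM/F12 with 0.1% collagenase. Washed cells plated at 350,000/well in phenol red-free DMEM/F12 with 0.1% BSA and stimulated 3 h. After centrifugation, medium testosterone measured by ELISA. ED50 and efficacy derived.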

| Structure (SMILES) | pEC50 [1] | Activity [2] | ED50 [3] | Efficacy [3] | Activity (Rattus norvegicus) |
| --- | --- | --- | --- | --- | --- |
| CC(C)(C)c1ccc(-n2nc(-c3ccncc3)cc2NCCCC(=O)N[C@@H](Cc2ccc(O)cc2)C(N)=O)cc1 | < 4.00 | – | – | – | – |
| CC(C)(C)c1ccc(-n2nc(-c3cc4ccccc4cn3)cc2-c2cccc(C(=O)N[C@@H](Cc3ccc(O)cc3)C(N)=O)c2)cc1 | 6.30 | 19% | – | – | – |
| CC(C)(C)c1ccc(-n2nc(-c3ccncc3)cc2CCCCC(=O)N[C@@H](Cc2ccc(O)cc2)C(N)=O)cc1 | 6.60 | 55% | – | – | – |
| CC(C)(C)c1ccc(-n2nc(-c3ccncc3)cc2CCCCC(=O)N[C@H](CC(N)=O)Cc2ccc(O)cc2)cc1 | 6.72 | 66% | – | – | – |
| CC(C)(C)c1ccc(-n2nc(-c3cccnc3)cc2CCC(=O)N[C@@H](Cc2ccc(O)cc2)C(N)=O)cc1 | < 4.00 | – | – | – | – |
| CC(C)(C)Oc1ccc(C[C@H](NC(=O)CCCCc2cc(-c3cccnc3)nn2-c2ccc(C(C)(C)C)cc2)C(N)=O)cc1 | 4.92 | 72% | – | – | – |
| CC(C)(C)c1ccc(-n2nc(CCCCC(=O)N[C@@H](Cc3ccc(O)cc3)C(N)=O)cc2-c2ccncc2)cc1 | 5.64 | – | – | – | – |

Molecules with a higher pEC50 [1], results first:

| pEC50 [1] | Activity [2] | ED50 [3] | Efficacy [3] | Structure (SMILES) | Activity (Rattus norvegicus) |
| --- | --- | --- | --- | --- | --- |
| 6.77 | 78% | – | – | CC(C)(C)c1ccc(-n2nc(-c3ccccn3)cc2CCCCCC(=O)N[C@H](C(N)=O)c2ccc(O)cc2)cc1 | – |
| 6.82 | 41% | – | – | CC(C)(C)c1ccc(-n2nc(-c3ccccn3)cc2CCCCCC(=O)N[C@@H](Cc2cccc(O)c2)C(N)=O)cc1 | – |
| 7.10 | 45% | – | – | CC(C)(C)c1ccc(-n2nc(-c3cccnc3)cc2CCCCC(=O)NCCc2ccc(O)cc2)cc1 | – |
| 7.70 | 70% | 1310 nM | 78% | CC(C)(C)c1ccc(-n2nc(-c3cccnc3)cc2CCCCC(=O)N[C@@H](Cc2ccc(O)cc2)C(N)=O)cc1 | Dose-dependent effect |
